Active and inactive are the calls of the source. The calls are words filed in the database; no cut-off is given here.
Assays:
[1] = system: PC-12; assay: Protection against 6-OHDA-induced mitochondrial dysfunction in rat PC12 cells assessed as change in mitochondrial membrane potential at 5 uM pretreated with compound followed by 6-OHDA addition by JC-1 staining based flow cytometry (reference value: 73.2 %); assay type: functional
Summary of the method: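 Mitochondrial membrane potential in PC12 cells pretreated with compound (5, 10, 20 μM), then exposed to H₂O₂ (200 μM) or 6-OHDA (150 μM). JC-1 staining, red-to-green fluorescence shift read by flow cytometry. Mean ± SD, n = 3.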

[2] = system: PC-12; assay: Protection against 6-OHDA-induced apoptosis in rat PC12 cells assessed as late apoptotic cells at 10 uM incubated for 24 hrs by annexin V FITC/propidium iodide staining based flow cytometry (reference value: 7.6 %); assay type: functional
[3] = system: PC-12; assay: Protection against 6-OHDA-induced apoptosis in rat PC12 cells assessed as early apoptotic cells at 20 uM incubated for 24 hrs by annexin V FITC/propidium iodide staining based flow cytometry (reference value: 19.2 %); assay type: functional
[4] = system: PC-12; assay: Protection against 6-OHDA-induced apoptosis in rat PC12 cells assessed as necrotic cells at 20 uM incubated for 24 hrs by annexin V FITC/propidium iodide staining based flow cytometry (reference value: 1.1 %); assay type: functional
[5] = system: PC-12; assay: Prevention of H2O2-induced calcium overload in rat PC12 cells assessed as reduction in intracellular free calcium by measuring mean fluorescence intensity at 20 uM pretreated with compound followed by H2O2 addition by Fluo-3AM based fluorescence assay (reference value: 17791.36%); assay type: functional; settings: time 24 hrs
[6] = molecular target: T1, Nuclear factor erythroid 2-related factor 2 (Rattus norvegicus) (UniProt O54968); assay: Activation of Nrf2 in rat PC12 cells assessed as increase in NQO1 protein level after 24 hrs by Western blot analysis; assay type: cell-based; settings: PC-12, filed as activator, dose 5-20 µM
T1 sequence (whole entry): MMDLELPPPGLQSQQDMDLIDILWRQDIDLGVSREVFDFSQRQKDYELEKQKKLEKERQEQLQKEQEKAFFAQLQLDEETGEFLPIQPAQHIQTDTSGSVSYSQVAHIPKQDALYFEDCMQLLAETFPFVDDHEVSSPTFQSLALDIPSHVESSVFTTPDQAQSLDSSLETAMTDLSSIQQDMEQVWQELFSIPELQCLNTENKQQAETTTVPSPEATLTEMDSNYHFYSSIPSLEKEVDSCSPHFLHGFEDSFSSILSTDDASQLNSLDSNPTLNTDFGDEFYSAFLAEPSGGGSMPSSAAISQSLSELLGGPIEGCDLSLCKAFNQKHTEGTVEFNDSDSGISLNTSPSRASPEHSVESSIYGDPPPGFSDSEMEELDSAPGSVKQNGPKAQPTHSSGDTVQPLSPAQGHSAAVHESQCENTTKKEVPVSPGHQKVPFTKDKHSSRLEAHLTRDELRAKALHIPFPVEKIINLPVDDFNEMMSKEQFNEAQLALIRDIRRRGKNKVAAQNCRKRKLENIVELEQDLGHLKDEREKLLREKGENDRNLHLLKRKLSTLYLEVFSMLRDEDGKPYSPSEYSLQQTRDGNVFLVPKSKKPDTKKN
Summary of the method: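 PC12 cells treated with compound for 24 h at rising concentrations; NQO1, HO-1, TrxR1, GCLM, GCLC protein detected by Western blot.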

[7] = system: PC-12; assay: Neuroprotective activity against H2O2-induced cell death in rat PC12 cells assessed as cell viability at 20 uM preincubated for 30 mins in presence of ZNPP followed by H2O2 stimulation and measured after 24 hrs by MTT assay; assay type: functional, cell-based; settings: time 24.5 hrs
Summary of the method: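 PC12 cells incubated 30 min with compound (20 μM) plus brusatol (10 nM) or ZnPP (10 nM), then insult for 24 h (H₂O₂ stated as 150 μM); viability by MTT.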

CCN(C)C(=O)N1CCN(C(=O)/C=C/c2ccc(F)cc2)C1=O
Activity [1]: 79.4%
Activity [2]: 6.3%
Activity [3]: 5.2%
Activity [4]: 0.8%
Flu intensity [5]: 6730.32
Activity [6]: Dose-dependent effect
Activity [7]: inactive

Reference: ChEMBL document CHEMBL4732088, “Identification and optimization of piperlongumine analogues as potential antioxidant and anti-inflammatory agents via activation of Nrf2” (Eur J Med Chem, 2021)
